ChEMBL document CHEMBL4765301, “Discovery of novel TNNI3K inhibitor suppresses pyroptosis and apoptosis in murine myocardial infarction injury” (Eur J Med Chem, 2020)

Legend:
[1] = molecular target: T1, Serine/threonine-protein kinase TNNI3K (Homo sapiens) (UniProt Q59H18); experiment: Inhibition of TNNI3K (unknown origin) assessed as residual activity at 1 uM using biotinylated CTnI as substrate by HTRF analysis relative to control
T1 sequence (whole entry): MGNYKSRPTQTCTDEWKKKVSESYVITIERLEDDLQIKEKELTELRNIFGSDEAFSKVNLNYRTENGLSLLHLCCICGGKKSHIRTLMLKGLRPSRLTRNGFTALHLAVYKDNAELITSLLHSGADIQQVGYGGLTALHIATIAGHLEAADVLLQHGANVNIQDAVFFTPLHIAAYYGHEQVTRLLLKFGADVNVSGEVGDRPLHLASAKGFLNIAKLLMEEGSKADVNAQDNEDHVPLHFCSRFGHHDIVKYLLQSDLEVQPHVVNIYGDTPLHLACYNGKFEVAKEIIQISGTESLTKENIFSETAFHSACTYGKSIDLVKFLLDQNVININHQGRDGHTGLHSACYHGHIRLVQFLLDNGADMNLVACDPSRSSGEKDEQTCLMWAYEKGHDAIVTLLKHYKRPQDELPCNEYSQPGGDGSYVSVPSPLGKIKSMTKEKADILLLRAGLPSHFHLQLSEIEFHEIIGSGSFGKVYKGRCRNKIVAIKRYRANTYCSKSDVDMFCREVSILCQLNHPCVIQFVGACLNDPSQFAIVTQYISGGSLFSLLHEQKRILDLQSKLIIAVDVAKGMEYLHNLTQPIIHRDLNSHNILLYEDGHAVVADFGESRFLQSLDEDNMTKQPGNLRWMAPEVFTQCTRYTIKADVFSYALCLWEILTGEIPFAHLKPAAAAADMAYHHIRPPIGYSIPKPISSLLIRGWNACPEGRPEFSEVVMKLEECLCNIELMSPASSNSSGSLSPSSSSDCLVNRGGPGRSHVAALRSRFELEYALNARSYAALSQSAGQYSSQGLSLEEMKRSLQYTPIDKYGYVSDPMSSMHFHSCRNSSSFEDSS
Method in brief: (§1)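 TNNI3K was assayed by HTRF using a GST-tagged TNNI3K kinase domain and a biotinylated cardiac troponin I substrate peptide, followed by the two HTRF detection reagents. Compounds were screened at 1.0 µM, then IC50s were determined.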

[2] = molecular target: T2, Serine/threonine-protein kinase TNNI3K (Homo sapiens, UniProt Q59H18); experiment: Inhibition of TNNI3K (unknown origin) using biotinylated CTnI as substrate by HTRF analysis; method in brief: as §1
T2 sequence (Q59H18 whole entry): T1 sequence (whole entry)

H9c2 [3] = experiment: Cytoprotective activity against OGD-induced cell death in rat H9c2 cells assessed as cell viability at 10 uM incubated for 24 hrs by MTT assay (reference value: 42.08 to 49.11 %); format: functional; settings: read-out: Activity
[4] = molecular target: Epidermal growth factor receptor (Homo sapiens) (UniProt P00533); experiment: Inhibition of recombinant human EGFR (696 to end residues) assessed as residual activity at 1 uM using poly(Glu, Tyr) 4:1 as substrate incubated for 40 mins by [gamma-33P]-ATP scintillation counting based radiometry assay relative to control
H9c2 [5] = experiment: Cytoprotective activity against OGD-induced cell death in rat H9c2 cells assessed as cell viability at 1 uM incubated for 24 hrs by MTT assay (reference value: 42.08 to 49.11 %); format: functional; settings: read-out: Activity
[6] = molecular target: Vascular endothelial growth factor receptor 1 (Homo sapiens) (UniProt P17948); experiment: Inhibition of recombinant human FLT1 (783 to end residues) assessed as residual activity at 1 uM using KKKSPGEYVNIEFG as substrate incubated for 40 mins by [gamma-33P]-ATP scintillation counting based radiometry assay relative to control
Vascular endothelial growth factor receptor 1 (Homo sapiens), sequence (P17948 whole entry): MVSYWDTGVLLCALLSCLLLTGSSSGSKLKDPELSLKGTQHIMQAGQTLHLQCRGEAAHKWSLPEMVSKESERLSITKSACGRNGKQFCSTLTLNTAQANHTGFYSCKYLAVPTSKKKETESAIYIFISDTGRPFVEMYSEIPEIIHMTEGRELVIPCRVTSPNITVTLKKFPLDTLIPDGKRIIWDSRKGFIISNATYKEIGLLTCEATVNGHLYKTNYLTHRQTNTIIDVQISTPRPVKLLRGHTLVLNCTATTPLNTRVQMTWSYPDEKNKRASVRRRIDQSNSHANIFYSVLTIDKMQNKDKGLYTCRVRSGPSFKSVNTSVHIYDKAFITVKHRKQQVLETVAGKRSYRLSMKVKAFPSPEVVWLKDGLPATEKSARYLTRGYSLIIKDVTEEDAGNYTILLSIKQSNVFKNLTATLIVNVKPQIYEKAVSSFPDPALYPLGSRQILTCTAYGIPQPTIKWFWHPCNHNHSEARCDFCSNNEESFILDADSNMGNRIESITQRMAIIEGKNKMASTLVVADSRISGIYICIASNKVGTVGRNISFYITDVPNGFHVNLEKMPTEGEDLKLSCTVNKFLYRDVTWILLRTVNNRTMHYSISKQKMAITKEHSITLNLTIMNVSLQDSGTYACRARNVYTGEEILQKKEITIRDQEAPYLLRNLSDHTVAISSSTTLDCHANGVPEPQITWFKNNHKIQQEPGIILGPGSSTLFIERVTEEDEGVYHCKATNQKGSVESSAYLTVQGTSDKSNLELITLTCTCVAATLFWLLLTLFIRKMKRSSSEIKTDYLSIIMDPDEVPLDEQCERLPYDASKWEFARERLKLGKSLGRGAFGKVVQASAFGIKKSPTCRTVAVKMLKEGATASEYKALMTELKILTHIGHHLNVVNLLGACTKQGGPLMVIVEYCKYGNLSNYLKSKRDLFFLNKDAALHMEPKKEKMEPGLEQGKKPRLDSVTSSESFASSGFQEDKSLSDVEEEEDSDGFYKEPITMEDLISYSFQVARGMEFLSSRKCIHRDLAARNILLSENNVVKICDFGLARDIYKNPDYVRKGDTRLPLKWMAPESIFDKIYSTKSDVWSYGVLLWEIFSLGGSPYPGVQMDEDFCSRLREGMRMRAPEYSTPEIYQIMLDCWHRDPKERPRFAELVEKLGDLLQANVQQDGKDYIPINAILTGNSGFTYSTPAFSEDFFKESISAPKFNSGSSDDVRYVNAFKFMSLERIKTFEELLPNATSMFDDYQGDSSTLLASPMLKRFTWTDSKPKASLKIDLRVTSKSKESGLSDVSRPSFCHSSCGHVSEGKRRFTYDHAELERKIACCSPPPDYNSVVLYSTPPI

[7] = molecular target: Receptor tyrosine-protein kinase erbB-2 (Homo sapiens) (UniProt P04626); experiment: Inhibition of recombinant human HER2 (676 to end residues) assessed as residual activity at 1 uM using poly(Glu, Tyr) 4:1 as substrate incubated for 40 mins by [gamma-33P]-ATP scintillation counting based radiometry assay relative to control
Receptor tyrosine-protein kinase erbB-2 (Homo sapiens), sequence (P04626 whole entry): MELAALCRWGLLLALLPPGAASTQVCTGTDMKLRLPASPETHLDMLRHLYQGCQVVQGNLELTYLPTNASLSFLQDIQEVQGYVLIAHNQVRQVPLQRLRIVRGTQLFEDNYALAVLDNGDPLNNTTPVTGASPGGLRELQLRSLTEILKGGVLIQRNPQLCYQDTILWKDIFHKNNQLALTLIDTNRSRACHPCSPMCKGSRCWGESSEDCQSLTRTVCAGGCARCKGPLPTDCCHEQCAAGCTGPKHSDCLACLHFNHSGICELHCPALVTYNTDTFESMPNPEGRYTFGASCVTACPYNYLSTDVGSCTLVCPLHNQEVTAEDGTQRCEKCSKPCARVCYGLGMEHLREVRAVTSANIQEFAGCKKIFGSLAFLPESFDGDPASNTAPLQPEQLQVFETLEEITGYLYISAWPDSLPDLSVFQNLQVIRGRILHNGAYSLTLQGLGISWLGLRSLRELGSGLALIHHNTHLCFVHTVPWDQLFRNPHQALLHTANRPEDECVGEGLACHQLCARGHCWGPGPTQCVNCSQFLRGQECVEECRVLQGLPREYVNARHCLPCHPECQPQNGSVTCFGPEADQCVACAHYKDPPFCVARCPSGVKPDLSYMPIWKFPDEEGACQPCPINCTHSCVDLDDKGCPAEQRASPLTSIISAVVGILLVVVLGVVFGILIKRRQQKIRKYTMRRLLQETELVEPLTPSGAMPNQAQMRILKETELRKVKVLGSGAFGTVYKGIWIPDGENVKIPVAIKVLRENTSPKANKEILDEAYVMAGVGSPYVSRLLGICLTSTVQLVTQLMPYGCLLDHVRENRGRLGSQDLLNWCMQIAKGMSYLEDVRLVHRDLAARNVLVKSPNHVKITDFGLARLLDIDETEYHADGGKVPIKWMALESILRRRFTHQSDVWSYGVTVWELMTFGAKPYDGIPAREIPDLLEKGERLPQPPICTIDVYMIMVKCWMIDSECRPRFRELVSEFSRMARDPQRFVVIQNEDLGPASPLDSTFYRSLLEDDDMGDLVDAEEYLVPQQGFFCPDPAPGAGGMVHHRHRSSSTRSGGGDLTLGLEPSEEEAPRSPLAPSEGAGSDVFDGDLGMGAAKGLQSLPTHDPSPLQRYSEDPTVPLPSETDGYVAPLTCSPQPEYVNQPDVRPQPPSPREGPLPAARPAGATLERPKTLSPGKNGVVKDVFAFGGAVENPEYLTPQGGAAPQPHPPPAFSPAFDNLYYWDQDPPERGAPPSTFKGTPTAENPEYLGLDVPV

[8] = molecular target: Vascular endothelial growth factor receptor 2 (Homo sapiens) (UniProt P35968); experiment: Inhibition of recombinant human KDR (790 to end residues) assessed as residual activity at 1 uM using myelin basic protein as substrate incubated for 40 mins by [gamma-33P]-ATP scintillation counting based radiometry assay relative to control
Vascular endothelial growth factor receptor 2 (Homo sapiens), sequence (P35968 whole entry): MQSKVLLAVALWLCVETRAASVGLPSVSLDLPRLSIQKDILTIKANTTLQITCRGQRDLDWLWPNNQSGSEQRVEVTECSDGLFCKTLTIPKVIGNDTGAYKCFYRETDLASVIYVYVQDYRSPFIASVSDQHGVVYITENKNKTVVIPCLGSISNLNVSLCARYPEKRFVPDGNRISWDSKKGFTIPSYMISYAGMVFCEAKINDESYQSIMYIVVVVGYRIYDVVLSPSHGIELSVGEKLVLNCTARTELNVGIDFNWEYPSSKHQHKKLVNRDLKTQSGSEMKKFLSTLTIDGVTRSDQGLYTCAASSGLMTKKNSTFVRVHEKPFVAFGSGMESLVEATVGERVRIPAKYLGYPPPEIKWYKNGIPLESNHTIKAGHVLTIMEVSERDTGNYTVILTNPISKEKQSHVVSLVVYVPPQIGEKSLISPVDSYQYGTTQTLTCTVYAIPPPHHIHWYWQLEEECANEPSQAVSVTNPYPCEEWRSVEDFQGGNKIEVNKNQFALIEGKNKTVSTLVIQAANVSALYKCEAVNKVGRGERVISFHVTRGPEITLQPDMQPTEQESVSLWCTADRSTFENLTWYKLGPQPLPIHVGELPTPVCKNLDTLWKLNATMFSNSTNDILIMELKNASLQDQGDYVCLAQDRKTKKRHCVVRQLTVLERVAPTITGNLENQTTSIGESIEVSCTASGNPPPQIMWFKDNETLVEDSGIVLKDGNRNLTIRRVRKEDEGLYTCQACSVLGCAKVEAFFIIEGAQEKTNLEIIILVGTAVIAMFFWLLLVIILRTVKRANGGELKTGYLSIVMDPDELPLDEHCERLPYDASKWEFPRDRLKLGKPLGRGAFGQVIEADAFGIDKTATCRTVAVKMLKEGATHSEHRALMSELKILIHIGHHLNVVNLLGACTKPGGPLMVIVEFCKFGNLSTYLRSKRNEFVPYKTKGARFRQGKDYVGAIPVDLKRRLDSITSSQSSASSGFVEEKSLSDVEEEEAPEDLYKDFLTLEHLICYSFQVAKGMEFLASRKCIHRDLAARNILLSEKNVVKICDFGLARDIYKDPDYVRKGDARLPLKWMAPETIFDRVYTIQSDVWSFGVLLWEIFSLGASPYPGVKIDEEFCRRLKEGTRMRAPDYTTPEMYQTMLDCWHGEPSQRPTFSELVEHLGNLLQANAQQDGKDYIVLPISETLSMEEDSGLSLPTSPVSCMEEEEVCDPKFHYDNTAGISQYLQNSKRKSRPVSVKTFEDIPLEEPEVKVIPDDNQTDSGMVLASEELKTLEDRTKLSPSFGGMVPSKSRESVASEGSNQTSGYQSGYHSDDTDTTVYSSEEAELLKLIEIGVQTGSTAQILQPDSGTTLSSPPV

SMILES | Activity [1] | IC50 [2] | Activity [4] | Activity [6] | Activity [7] | Activity [8] | viability at 10 µM (H9c2 [3]) | viability at 1 µM (H9c2 [5])
CCC(=O)Nc1cc(Nc2ncnc3sc4c(c23)CCN(CCCN2CCOCC2)C4)ccc1N(C)C | 37% | 480 nM | 105% | 90% | 108% | 86% | 82.2% | 62.4%
CN1CCc2c(sc3ncnc(Nc4ccc(N(C)C)c(NC(=O)c5ccncc5)c4)c23)C1 | 46% |  | 105% | 105% | 97% | 84% |  | 
CN(C)c1ccc(Nc2ncnc3sc4c(c23)CCN(C(=O)c2ccncc2)C4)cc1NC(=O)c1ccco1 | 35% | 980 nM | 107% | 109% | 116% | 92% | 70.7% | 49.1%
CN(C)c1ccc(Nc2ncnc3sc4c(c23)CCN(C(=O)c2ncccn2)C4)cc1NC(=O)c1ccco1 | 54% |  | 82% | 101% | 98% | 81% |  | 
CN(C)CCCN1CCc2c(sc3ncnc(Nc4ccc(N(C)C)c(NC(=O)c5cccs5)c4)c23)C1 | 33% | 570 nM | 86% | 98% | 102% | 81% | 78.5% | 58.5%
CCC(=O)Nc1cc(Nc2ncnc3sc4c(c23)CCN(C)C4)ccc1N(C)C | 49% |  | 99% | 95% | 109% | 82% |  | 
CN1CCN(CCCN2CCc3c(sc4ncnc(Nc5ccc(N(C)C)c(NC(=O)c6ccco6)c5)c34)C2)CC1 | 33% | 640 nM | 90% | 100% | 107% | 88% | 79.9% | 61.1%
CCC(=O)Nc1cc(Nc2ncnc3sc4c(c23)CCN(CC)C4)ccc1N(C)C | 53% |  | 93% | 109% | 90% | 80% |  | 
CN(C)c1ccc(Nc2ncnc3sc4c(c23)CCN(C(=O)c2cccnc2)C4)cc1NC(=O)c1cccs1 | 45% |  | 94% | 81% | 93% | 69% |  | 
CN(C)c1ccc(Nc2ncnc3sc4c(c23)CCN(C(=O)c2ncccn2)C4)cc1NC(=O)c1cccs1 | 49% |  | 92% | 104% | 112% | 86% |  | 
CN1CCc2c(sc3ncnc(Nc4ccc(N(C)C)c(NC(=O)c5cccnc5)c4)c23)C1 | 47% |  | 105% | 103% | 93% | 94% |  | 
CN(C)c1ccc(Nc2ncnc3sc4c(c23)CCN(C(=O)c2cccnc2)C4)cc1NC(=O)c1ccco1 | 41% |  | 110% | 89% | 101% | 93% |  | 
CN(C)c1ccc(Nc2ncnc3sc4c(c23)CCN(C(=O)c2cnccn2)C4)cc1NC(=O)c1cccs1 | 44% |  | 80% | 98% | 113% | 80% |  | 
CN(C)c1ccc(Nc2ncnc3sc4c(c23)CCN(C(=O)c2cnccn2)C4)cc1NC(=O)c1ccco1 | 43% |  | 89% | 98% | 96% | 90% |  | 
CCC(=O)Nc1cc(Nc2ncnc3sc4c(c23)CCN(c2ncccn2)C4)ccc1N(C)C | 59% |  | 102% | 106% | 99% | 80% |  | 
CN(C)c1ccc(Nc2ncnc3sc4c(c23)CCN(C(=O)c2ccncc2)C4)cc1NC(=O)c1cccs1 | 36% |  | 85% | 85% | 110% | 82% |  | 
CCC(=O)Nc1cc(Nc2ncnc3sc4c(c23)CCN(C(=O)c2ccc(C(F)(F)F)cc2)C4)ccc1N(C)C | 41% |  | 107% | 109% | 103% | 95% |  | 

Further lines, with some results ahead:

Activity [1] | IC50 [2] | Activity [4] | Activity [6] | Activity [7] | Activity [8] | SMILES | viability at 10 µM (H9c2 [3]) | viability at 1 µM (H9c2 [5])
48% |  | 91% | 106% | 94% | 85% | CCC(=O)Nc1cc(Nc2ncnc3sc4c(c23)CCN(Cc2ccccc2)C4)ccc1N(C)C |  | 
55% |  | 100% | 94% | 103% | 89% | CN1CCc2c(sc3ncnc(Nc4ccc(N(C)C)c(NC(=O)c5ccccn5)c4)c23)C1 |  | 
38% | 780 nM | 93% | 101% | 106% | 95% | CN(C)c1ccc(Nc2ncnc3sc4c(c23)CCNC4)cc1NC(=O)c1cccs1 | 75.9% | 56.9%
45% |  | 108% | 104% | 107% | 90% | CN(C)c1ccc(Nc2ncnc3sc4c(c23)CCNC4)cc1NC(=O)c1cccnc1 |  | 
39% | 960 nM | 90% | 103% | 109% | 92% | CN(C)c1ccc(Nc2ncnc3sc4c(c23)CCNC4)cc1NC(=O)c1ccncc1 | 68.1% | 53%
35% | 730 nM | 100% | 96% | 91% | 92% | CN(C)c1ccc(Nc2ncnc3sc4c(c23)CCNC4)cc1NC(=O)c1ccco1 | 71% | 54.1%
40% |  | 104% | 108% | 103% | 89% | CN1CCc2c(sc3ncnc(Nc4ccc(N(C)C)c(NC(=O)c5cccs5)c4)c23)C1 |  | 
40% |  | 99% | 87% | 99% | 73% | CN(C)c1ccc(Nc2ncnc3sc4c(c23)CCN(C(=O)c2ccccn2)C4)cc1NC(=O)c1cccs1 |  | 
42% |  | 103% | 96% | 98% | 95% | CN(C)c1ccc(Nc2ncnc3sc4c(c23)CCNC4)cc1NC(=O)c1ccccn1 |  | 
46% |  | 97% | 107% | 102% | 92% | CCC(=O)Nc1cc(Nc2ncnc3sc4c(c23)CCNC4)ccc1N(C)C |  | 
71% |  | 110% | 105% | 90% | 88% | CN(C)c1ccc(Nc2ncnc3sc4c(c23)CCNC4)cc1NC(=O)c1cccc2ccccc12 |  | 
71% |  | 108% | 97% | 92% | 83% | Cc1ccc(C(=O)Nc2cc(Nc3ncnc4sc5c(c34)CCN(C)C5)ccc2N(C)C)cc1 |  | 
78% |  | 108% | 96% | 92% | 95% | Cc1ccc(C(=O)Nc2cc(Nc3ncnc4sc5c(c34)CCNC5)ccc2N(C)C)cc1 |  | 
77% |  | 98% | 101% | 96% | 87% | CN1CCc2c(sc3ncnc(Nc4ccc(N(C)C)c(NC(=O)c5cccc6ccccc56)c4)c23)C1 |  | 
